ChEMBL document CHEMBL4118285, “Synthesis and antibacterial activity of novel ketolides with 11,12-quinoylalkyl side chains” (2018)
≈ marks a conversion by molar mass, not a printed value.

Key:
Assay type in all cases: functional
[1] = tested on: Staphylococcus epidermidis; assay: Antibacterial activity against methicillin-sensitive Staphylococcus epidermidis 11X315 by broth microdilution method
Procedure, shortened: (§1)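 MIC values were determined by broth microdilution following Clinical and Laboratory Standards Institute (CLSI) recommendations.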

[2] = tested on: Staphylococcus epidermidis; assay: Antibacterial activity against methicillin-resistant Staphylococcus epidermidis 11C176 by broth microdilution method; procedure, shortened: as §1
[3] = tested on: Streptococcus pneumoniae; assay: Antibacterial activity against erythromycin-resistant Streptococcus pneumoniae 11 J011 by broth microdilution method; procedure, shortened: as §1
[4] = tested on: Staphylococcus aureus; assay: Antibacterial activity against methicillin-sensitive Staphylococcus aureus 11B122 by broth microdilution method
Procedure, shortened: (§2)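 MICs were determined by broth microdilution following CLSI recommendations, with clarithromycin and telithromycin run as reference antibiotics.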

[5] = tested on: Haemophilus influenzae; assay: Antibacterial activity against azithromycin-resistant Haemophilus influenzae 11Q373 by broth microdilution method; procedure, shortened: as §1
[6] = tested on: Streptococcus pyogenes; assay: Antibacterial activity against erythromycin-resistant Streptococcus pyogenes 11 N369 by broth microdilution method; procedure, shortened: as §1
[7] = tested on: Staphylococcus aureus; assay: Antibacterial activity against methicillin-resistant Staphylococcus aureus 11B117 by broth microdilution method; procedure, shortened: as §1
[8] = tested on: Haemophilus influenzae; assay: Antibacterial activity against azithromycin-sensitive Haemophilus influenzae 11P042 by broth microdilution method; procedure, shortened: as §2
[9] = tested on: Streptococcus pyogenes; assay: Antibacterial activity against erythromycin-sensitive Streptococcus pyogenes 11L264 by broth microdilution method; procedure, shortened: as §2
[10] = tested on: Streptococcus pneumoniae; assay: Antibacterial activity against erythromycin-sensitive Streptococcus pneumoniae 11G364 by broth microdilution method; procedure, shortened: as §2
[11] = tested on: Staphylococcus aureus; assay: Antibacterial activity against methicillin-resistant Staphylococcus aureus ATCC 33591 by broth microdilution method; procedure, shortened: as §1
[12] = tested on: Escherichia coli; assay: Antibacterial activity against extended spectrum beta-lactamases non-producing Escherichia coli ATCC 25922 by broth microdilution method; procedure, shortened: as §2
[13] = tested on: Pseudomonas aeruginosa; assay: Antibacterial activity against Pseudomonas aeruginosa ATCC 27853 by broth microdilution method; procedure, shortened: as §2
[14] = tested on: Streptococcus pyogenes; assay: Antibacterial activity against methicillin-resistant Streptococcus pyogenes 12-1 by broth microdilution method; procedure, shortened: as §1
[15] = tested on: Staphylococcus epidermidis; assay: Antibacterial activity against methicillin-resistant Staphylococcus epidermidis 13-3 by broth microdilution method; procedure, shortened: as §1
[16] = tested on: Moraxella catarrhalis; assay: Antibacterial activity against clarithromycin-sensitive Moraxella catarrhalis 12-1 by broth microdilution method; procedure, shortened: as §2
[17] = tested on: Streptococcus pyogenes; assay: Antibacterial activity against […] Streptococcus pyogenes 12-8 by broth microdilution method; procedure, shortened: as §2
[18] = tested on: Klebsiella pneumoniae; assay: Antibacterial activity against extended spectrum beta-lactamases producing Klebsiella pneumoniae ATCC 700603 by broth microdilution method; procedure, shortened: as §2
[19] = tested on: Staphylococcus aureus; assay: Antibacterial activity against methicillin-sensitive Staphylococcus aureus ATCC 29213 by broth microdilution method; procedure, shortened: as §2
[20] = tested on: Staphylococcus epidermidis; assay: Antibacterial activity against methicillin-sensitive Staphylococcus epidermidis ATCC 12228 by broth microdilution method; procedure, shortened: as §2
[21] = tested on: Moraxella catarrhalis; assay: Antibacterial activity against clarithromycin-resistant Moraxella catarrhalis 12-2 by broth microdilution method; procedure, shortened: as §1

SMILES | MIC [1] [µg/mL] | MIC [2] [µg/mL] | MIC [3] [µg/mL] | MIC [4] [µg/mL] | MIC [5] [µg/mL] | MIC [6] [µg/mL] | MIC [7] [µg/mL] | MIC [8] [µg/mL] | MIC [9] [µg/mL] | MIC [10] [µg/mL] | MIC [11] [µg/mL] | MIC [12] [µg/mL] | MIC [13] [µg/mL] | MIC [14] [µg/mL] | MIC [15] [µg/mL] | MIC [16] [µg/mL] | MIC [17] [µg/mL] | MIC [18] [µg/mL] | MIC [19] [µg/mL] | MIC [20] [µg/mL] | other results
CC[C@H]1OC(=O)[C@H](C)C(=O)[C@H](C)[C@@H](O[C@@H]2O[C@H](C)C[C@H](N(C)C)[C@H]2O)[C@](C)(OC)C[C@@H](C)C(=O)[C@H](C)[C@H]2N(CC/C=C/c3cnc4ccccc4c3)C(=O)O[C@]12C | 0.062 (≈ 0.0781 µM) | 0.062 (≈ 0.0781 µM) | 0.031 (≈ 0.039 µM) | 0.125 (≈ 0.157 µM) | 4 (≈ 5.04 µM) | 0.25 (≈ 0.315 µM) | 64 (≈ 80.6 µM) | 1 (≈ 1.26 µM) | ≤ 0.004 | ≤ 0.004 | – | – | – | – | – | – | – | – | – | – | –
CC[C@H]1OC(=O)[C@H](C)C(=O)[C@H](C)[C@@H](O[C@@H]2O[C@H](C)C[C@H](N(C)C)[C@H]2O)[C@](C)(OC)C[C@@H](C)C(=O)[C@H](C)[C@H]2N(CC/C=C/c3cncc4cc(OC)ccc34)C(=O)O[C@]12C | – | – | – | – | – | – | – | – | – | – | 64 (≈ 77.7 µM) | 64 (≈ 77.7 µM) | 64 (≈ 77.7 µM) | 32 (≈ 38.8 µM) | 64 (≈ 77.7 µM) | 0.015 (≈ 0.0182 µM) | 0.015 (≈ 0.0182 µM) | > 256 | 0.06 (≈ 0.0728 µM) | 0.015 (≈ 0.0182 µM) | MIC [21]: 8 µg/mL (≈ 9.71 µM)
CC[C@H]1OC(=O)[C@H](C)C(=O)[C@H](C)[C@@H](O[C@@H]2O[C@H](C)C[C@H](N(C)C)[C@H]2O)[C@](C)(OC)C[C@@H](C)C(=O)[C@H](C)[C@H]2N(CCCSc3cnc4ccccc4c3)C(=O)O[C@]12C | 0.125 (≈ 0.154 µM) | 0.125 (≈ 0.154 µM) | 0.125 (≈ 0.154 µM) | 0.125 (≈ 0.154 µM) | 32 (≈ 39.3 µM) | 0.5 (≈ 0.614 µM) | > 64 | 16 (≈ 19.7 µM) | 0.016 (≈ 0.0197 µM) | 0.008 (≈ 0.00983 µM) | – | – | – | – | – | – | – | – | – | – | –
CC[C@H]1OC(=O)[C@H](C)C(=O)[C@H](C)[C@@H](O[C@@H]2O[C@H](C)C[C@H](N(C)C)[C@H]2O)[C@](C)(OC)C[C@@H](C)C(=O)[C@H](C)[C@H]2N(CCCCc3cnc4ccccc4c3)C(=O)O[C@]12C | 0.062 (≈ 0.0779 µM) | 0.062 (≈ 0.0779 µM) | 0.062 (≈ 0.0779 µM) | 0.125 (≈ 0.157 µM) | 4 (≈ 5.03 µM) | 0.5 (≈ 0.628 µM) | 64 (≈ 80.4 µM) | 0.5 (≈ 0.628 µM) | 0.008 (≈ 0.0101 µM) | ≤ 0.004 | – | – | – | – | – | – | – | – | – | – | –
CC[C@H]1OC(=O)[C@H](C)C(=O)[C@H](C)[C@@H](O[C@@H]2O[C@H](C)C[C@H](N(C)C)[C@H]2O)[C@](C)(OC)C[C@@H](C)C(=O)[C@H](C)[C@H]2N(CCCOc3ccc4cccnc4c3)C(=O)O[C@]12C | – | – | – | – | – | – | – | – | – | – | 256 (≈ 321 µM) | 16 (≈ 20.1 µM) | 32 (≈ 40.1 µM) | > 256 | > 256 | 0.015 (≈ 0.0188 µM) | 0.015 (≈ 0.0188 µM) | 128 (≈ 160 µM) | 0.015 (≈ 0.0188 µM) | 0.03 (≈ 0.0376 µM) | MIC [21]: 64 µg/mL (≈ 80.2 µM)
CC[C@H]1OC(=O)[C@H](C)C(=O)[C@H](C)[C@@H](O[C@@H]2O[C@H](C)C[C@H](N(C)C)[C@H]2O)[C@](C)(OC)C[C@@H](C)C(=O)[C@H](C)[C@H]2N(CC/C=C/c3cncc4ccc(OCc5ccccc5)cc34)C(=O)O[C@]12C | – | – | – | – | – | – | – | – | – | – | 8 (≈ 8.89 µM) | > 256 | > 256 | 8 (≈ 8.89 µM) | 8 (≈ 8.89 µM) | 1 (≈ 1.11 µM) | 0.125 (≈ 0.139 µM) | > 256 | 1 (≈ 1.11 µM) | 1 (≈ 1.11 µM) | MIC [21]: 4 µg/mL (≈ 4.44 µM)
CC[C@H]1OC(=O)[C@H](C)C(=O)[C@H](C)[C@@H](O[C@@H]2O[C@H](C)C[C@H](N(C)C)[C@H]2O)[C@](C)(OC)C[C@@H](C)C(=O)[C@H](C)[C@H]2N(CCCOc3cnc4ccccc4c3)C(=O)O[C@]12C | 0.062 (≈ 0.0777 µM) | 0.25 (≈ 0.313 µM) | 0.062 (≈ 0.0777 µM) | 0.125 (≈ 0.157 µM) | 8 (≈ 10 µM) | 1 (≈ 1.25 µM) | > 64 | 1 (≈ 1.25 µM) | 0.008 (≈ 0.01 µM) | ≤ 0.004 | – | – | – | – | – | – | – | – | – | – | –
CC[C@H]1OC(=O)[C@H](C)C(=O)[C@H](C)[C@@H](O[C@@H]2O[C@H](C)C[C@H](N(C)C)[C@H]2O)[C@](C)(OC)C[C@@H](C)C(=O)[C@H](C)[C@H]2N(CC/C=C/c3cncc4cc(C)ccc34)C(=O)O[C@]12C | – | – | – | – | – | – | – | – | – | – | 64 (≈ 79.2 µM) | 64 (≈ 79.2 µM) | 64 (≈ 79.2 µM) | 64 (≈ 79.2 µM) | 128 (≈ 158 µM) | 0.015 (≈ 0.0186 µM) | 0.015 (≈ 0.0186 µM) | > 256 | 0.06 (≈ 0.0743 µM) | 0.06 (≈ 0.0743 µM) | MIC [21]: 32 µg/mL (≈ 39.6 µM)
